Data reported in ChEMBL document CHEMBL1154352, “Toll-like receptor 7 selective synthetic oligoribonucleotide agonists: synthesis and structure-activity relationship studies” (J Med Chem, 2009).
Calls of active or inactive are those of the source. The rule behind the calls is not given here.

Assays:
PBMC = test: Immunomodulatory activity in human PBMC assessed as induction of TNFalpha at 100 ug/ml after 24 hrs; format: functional, cell-based
Outline: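 Human PBMCs plated at 5 × 10^6 cells/mL; compounds dissolved in PBS added at various concentrations, 37 °C for 24 h. Supernatant cytokines/chemokines quantified with human Luminex multiplex kit.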

[1] = target: T1, Toll-like receptor 7 (Homo sapiens) (UniProt Q9NYK1); test: Activation of human TLR7 expressed in HEK293XL assessed as fold induction of NF-kappaB activity at 50 ug/ml after 18 hrs by reporter gene assay relative to control
T1 sequence (whole entry): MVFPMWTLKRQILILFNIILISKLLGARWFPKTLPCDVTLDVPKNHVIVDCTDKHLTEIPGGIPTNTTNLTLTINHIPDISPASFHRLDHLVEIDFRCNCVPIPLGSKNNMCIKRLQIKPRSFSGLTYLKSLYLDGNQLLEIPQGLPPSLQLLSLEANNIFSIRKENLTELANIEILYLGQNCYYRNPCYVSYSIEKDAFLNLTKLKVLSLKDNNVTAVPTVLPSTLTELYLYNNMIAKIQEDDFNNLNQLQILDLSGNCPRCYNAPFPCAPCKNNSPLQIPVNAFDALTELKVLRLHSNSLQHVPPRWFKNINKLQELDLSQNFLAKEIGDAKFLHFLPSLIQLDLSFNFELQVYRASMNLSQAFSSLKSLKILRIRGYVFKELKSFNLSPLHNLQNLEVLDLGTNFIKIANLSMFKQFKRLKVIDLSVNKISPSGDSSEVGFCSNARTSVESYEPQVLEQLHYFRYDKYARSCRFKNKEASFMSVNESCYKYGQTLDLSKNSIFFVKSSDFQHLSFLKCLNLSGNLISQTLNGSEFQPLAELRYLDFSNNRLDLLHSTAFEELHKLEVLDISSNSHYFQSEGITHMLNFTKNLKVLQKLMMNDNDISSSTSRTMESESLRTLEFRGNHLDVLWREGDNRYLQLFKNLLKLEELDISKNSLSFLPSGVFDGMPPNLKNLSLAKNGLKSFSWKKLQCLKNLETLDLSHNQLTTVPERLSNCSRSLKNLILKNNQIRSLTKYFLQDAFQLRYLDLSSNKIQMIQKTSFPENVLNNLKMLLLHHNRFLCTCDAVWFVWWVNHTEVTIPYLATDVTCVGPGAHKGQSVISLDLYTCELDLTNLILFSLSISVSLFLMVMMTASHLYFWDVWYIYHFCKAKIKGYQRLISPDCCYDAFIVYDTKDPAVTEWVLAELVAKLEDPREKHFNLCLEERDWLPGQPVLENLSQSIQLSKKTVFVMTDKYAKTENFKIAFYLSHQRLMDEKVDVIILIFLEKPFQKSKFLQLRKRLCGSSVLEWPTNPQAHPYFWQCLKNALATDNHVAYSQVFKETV
Outline: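 HEK293 cells stably expressing human TLR7 or TLR8, transiently transfected with SEAP reporter plasmid; medium replaced, SIMRA compounds added, 18 h incubation. Supernatant SEAP measured by QuantiBlue; expressed as fold increase in NF-κB activity over PBS control. Tabulated data at 50 μg/mL, representative of three independent experiments.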

[2] = target: T2, Toll-like receptor 9 (Mus musculus) (UniProt Q9EQU3); test: Activation of mouse TLR9 expressed in HEK293 assessed as induction of NF-kappaB activity reporter gene assay; format: cell-based
T2 sequence (whole entry): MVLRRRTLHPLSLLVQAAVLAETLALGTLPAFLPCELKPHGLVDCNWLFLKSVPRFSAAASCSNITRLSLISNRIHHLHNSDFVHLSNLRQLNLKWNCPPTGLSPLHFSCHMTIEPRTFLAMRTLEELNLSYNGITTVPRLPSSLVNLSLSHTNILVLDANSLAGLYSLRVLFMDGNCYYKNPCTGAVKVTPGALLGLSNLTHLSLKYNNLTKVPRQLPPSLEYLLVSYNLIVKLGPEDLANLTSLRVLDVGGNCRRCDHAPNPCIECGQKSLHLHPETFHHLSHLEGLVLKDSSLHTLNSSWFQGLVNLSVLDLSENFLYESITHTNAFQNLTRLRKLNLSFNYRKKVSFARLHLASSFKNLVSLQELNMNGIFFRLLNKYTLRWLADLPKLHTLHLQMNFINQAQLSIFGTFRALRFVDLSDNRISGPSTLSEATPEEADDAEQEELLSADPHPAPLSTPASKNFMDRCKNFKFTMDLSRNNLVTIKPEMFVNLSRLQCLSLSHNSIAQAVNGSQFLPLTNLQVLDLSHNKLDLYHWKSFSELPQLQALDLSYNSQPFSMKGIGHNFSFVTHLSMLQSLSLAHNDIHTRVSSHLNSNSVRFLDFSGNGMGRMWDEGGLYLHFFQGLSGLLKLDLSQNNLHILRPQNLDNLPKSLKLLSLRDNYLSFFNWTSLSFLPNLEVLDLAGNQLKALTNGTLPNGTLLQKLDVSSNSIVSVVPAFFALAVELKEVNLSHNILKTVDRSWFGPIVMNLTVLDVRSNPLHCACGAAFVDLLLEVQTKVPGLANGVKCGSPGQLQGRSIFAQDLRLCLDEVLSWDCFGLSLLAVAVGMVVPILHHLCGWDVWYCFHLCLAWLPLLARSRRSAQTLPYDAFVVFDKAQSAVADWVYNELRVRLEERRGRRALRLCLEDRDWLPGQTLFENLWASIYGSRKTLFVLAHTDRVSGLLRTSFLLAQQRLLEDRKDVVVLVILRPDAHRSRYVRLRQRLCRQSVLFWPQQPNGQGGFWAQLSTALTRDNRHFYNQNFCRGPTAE

| Structure (SMILES) | Activity (PBMC) [pg/mL] | fold change (FC) [1] | Activity [2] |
| --- | --- | --- | --- |
| Nc1ccn([C@@H]2O[C@H](COP(=O)(S)O[C@H]3[C@@H](O)[C@H](n4cnc5c(N)ncnc54)O[C@@H]3COP(=O)(S)O[C@H]3[C@@H](O)[C@H](n4cnc5c(N)ncnc54)O[C@@H]3CO)[C@@H](OP(=O)(S)OC[C@H]3O[C@@H](n4ccc(=O)[nH]c4=O)[C@H](O)[C@@H]3OP(=O)(S)OC[C@H]3O[C@@H](n4ccc5c(=O)[nH]c(N)nc54)[C@H](O)[C@@H]3OP(=O)(S)OC[C@H]3O[C@@H](n4cnc5c(N)ncnc54)[C@H](O)[C@@H]3OP(=O)(S)OC[C@H]3O[C@@H](n4ccc(N)nc4=O)[C@H](O)[C@@H]3OP(=O)(S)OC[C@H]3O[C@@H](n4ccc5c(=O)[nH]c(N)nc54)[C@H](O)[C@@H]3OP(=O)(S)OC[C@H]3O[C@@H](n4ccc(N)nc4=O)[C@H](O)[C@@H]3OP(=O)(S)OC[C@H]3O[C@@H](n4ccc(=O)[nH]c4=O)[C@H](O)[C@@H]3OP(=O)(S)OC[C@H]3O[C@@H](n4ccc5c(=O)[nH]c(N)nc54)[C@H](O)[C@@H]3OP(=O)(S)OCC(O)COP(=O)(S)O[C@H]3[C@@H](O)[C@H](n4ccc5c(=O)[nH]c(N)nc54)O[C@@H]3COP(=O)(S)O[C@H]3[C@@H](O)[C@H](n4ccc(=O)[nH]c4=O)O[C@@H]3COP(=O)(S)O[C@H]3[C@@H](O)[C@H](n4ccc(N)nc4=O)O[C@@H]3COP(=O)(S)O[C@H]3[C@@H](O)[C@H](n4ccc5c(=O)[nH]c(N)nc54)O[C@@H]3COP(=O)(S)O[C@H]3[C@@H](O)[C@H](n4ccc(N)nc4=O)O[C@@H]3COP(=O)(S)O[C@H]3[C@@H](O)[C@H](n4cnc5c(N)ncnc54)O[C@@H]3COP(=O)(S)O[C@H]3[C@@H](O)[C@H](n4ccc5c(=O)[nH]c(N)nc54)O[C@@H]3COP(=O)(S)O[C@H]3[C@@H](O)[C@H](n4ccc(=O)[nH]c4=O)O[C@@H]3COP(=O)(S)O[C@H]3[C@@H](O)[C@H](n4ccc(N)nc4=O)O[C@@H]3COP(=O)(S)O[C@H]3[C@@H](O)[C@H](n4cnc5c(N)ncnc54)O[C@@H]3COP(=O)(S)O[C@H]3[C@@H](O)[C@H](n4cnc5c(N)ncnc54)O[C@@H]3CO)[C@H]2O)c(=O)n1 (some centres undefined) | 0 | 18.4 | inactive |
| Nc1ccn([C@@H]2O[C@H](COP(=O)(S)O[C@H]3[C@@H](O)[C@H](n4cnc5c(N)ncnc54)O[C@@H]3COP(=O)(S)O[C@H]3[C@@H](O)[C@H](n4cnc5c(N)ncnc54)O[C@@H]3CO)[C@@H](OP(=O)(S)OC[C@H]3O[C@@H](n4ccc(=O)[nH]c4=O)[C@H](O)[C@@H]3OP(=O)(S)OC[C@H]3O[C@@H](n4ccc5c(=O)[nH]c(N)nc54)[C@H](O)[C@@H]3OP(=O)(S)OC[C@H]3O[C@@H](n4cnc5c(N)ncnc54)[C@H](O)[C@@H]3OP(=O)(S)OC[C@H]3O[C@@H](n4cnc5c(N)ncnc54)[C@H](O)[C@@H]3OP(=O)(S)OC[C@H]3O[C@@H](n4ccc5c(=O)[nH]c(N)nc54)[C@H](O)[C@@H]3OP(=O)(S)OC[C@H]3O[C@@H](n4ccc(N)nc4=O)[C@H](O)[C@@H]3OP(=O)(S)OC[C@H]3O[C@@H](n4ccc(=O)[nH]c4=O)[C@H](O)[C@@H]3OP(=O)(S)OC[C@H]3O[C@@H](n4ccc(=O)[nH]c4=O)[C@H](O)[C@@H]3OP(=O)(S)OCC(O)COP(=O)(S)O[C@H]3[C@@H](O)[C@H](n4ccc(=O)[nH]c4=O)O[C@@H]3COP(=O)(S)O[C@H]3[C@@H](O)[C@H](n4ccc(=O)[nH]c4=O)O[C@@H]3COP(=O)(S)O[C@H]3[C@@H](O)[C@H](n4ccc(N)nc4=O)O[C@@H]3COP(=O)(S)O[C@H]3[C@@H](O)[C@H](n4ccc5c(=O)[nH]c(N)nc54)O[C@@H]3COP(=O)(S)O[C@H]3[C@@H](O)[C@H](n4cnc5c(N)ncnc54)O[C@@H]3COP(=O)(S)O[C@H]3[C@@H](O)[C@H](n4cnc5c(N)ncnc54)O[C@@H]3COP(=O)(S)O[C@H]3[C@@H](O)[C@H](n4ccc5c(=O)[nH]c(N)nc54)O[C@@H]3COP(=O)(S)O[C@H]3[C@@H](O)[C@H](n4ccc(=O)[nH]c4=O)O[C@@H]3COP(=O)(S)O[C@H]3[C@@H](O)[C@H](n4ccc(N)nc4=O)O[C@@H]3COP(=O)(S)O[C@H]3[C@@H](O)[C@H](n4cnc5c(N)ncnc54)O[C@@H]3COP(=O)(S)O[C@H]3[C@@H](O)[C@H](n4cnc5c(N)ncnc54)O[C@@H]3CO)[C@H]2O)c(=O)n1 (some centres undefined) | 7.5 | 29.5 | inactive |
| Nc1ccn([C@@H]2O[C@H](CO)[C@@H](OP(=O)(S)OC[C@H]3O[C@@H](n4ccc(=O)[nH]c4=O)[C@H](O)[C@@H]3OP(=O)(S)OC[C@H]3O[C@@H](n4ccc(=O)[nH]c4=O)[C@H](O)[C@@H]3OP(=O)(S)OC[C@H]3O[C@@H](n4ccc5c(=O)[nH]c(N)nc54)[C@H](O)[C@@H]3OP(=O)(S)OC[C@H]3O[C@@H](n4ccc(=O)[nH]c4=O)[C@H](O)[C@@H]3OP(=O)(S)OC[C@H]3O[C@@H](n4ccc5c(=O)[nH]c(N)nc54)[C@H](O)[C@@H]3OP(=O)(S)OC[C@H]3O[C@@H](n4cnc5c(N)ncnc54)[C@H](O)[C@@H]3OP(=O)(S)OC[C@H]3O[C@@H](n4ccc5c(=O)[nH]c(N)nc54)[C@H](O)[C@@H]3OP(=O)(S)OC[C@H]3O[C@@H](n4ccc(N)nc4=O)[C@H](O)[C@@H]3OP(=O)(S)OC[C@H]3O[C@@H](n4ccc(=O)[nH]c4=O)[C@H](O)[C@@H]3OP(=O)(S)OC[C@H]3O[C@@H](n4ccc(=O)[nH]c4=O)[C@H](O)[C@@H]3OP(=O)(S)OCC(O)COP(=O)(S)O[C@H]3[C@@H](O)[C@H](n4ccc(=O)[nH]c4=O)O[C@@H]3COP(=O)(S)O[C@H]3[C@@H](O)[C@H](n4ccc(=O)[nH]c4=O)O[C@@H]3COP(=O)(S)O[C@H]3[C@@H](O)[C@H](n4ccc(N)nc4=O)O[C@@H]3COP(=O)(S)O[C@H]3[C@@H](O)[C@H](n4ccc5c(=O)[nH]c(N)nc54)O[C@@H]3COP(=O)(S)O[C@H]3[C@@H](O)[C@H](n4cnc5c(N)ncnc54)O[C@@H]3COP(=O)(S)O[C@H]3[C@@H](O)[C@H](n4ccc5c(=O)[nH]c(N)nc54)O[C@@H]3COP(=O)(S)O[C@H]3[C@@H](O)[C@H](n4ccc(=O)[nH]c4=O)O[C@@H]3COP(=O)(S)O[C@H]3[C@@H](O)[C@H](n4ccc5c(=O)[nH]c(N)nc54)O[C@@H]3COP(=O)(S)O[C@H]3[C@@H](O)[C@H](n4ccc(=O)[nH]c4=O)O[C@@H]3COP(=O)(S)O[C@H]3[C@@H](O)[C@H](n4ccc(=O)[nH]c4=O)O[C@@H]3COP(=O)(S)O[C@H]3[C@@H](O)[C@H](n4ccc(N)nc4=O)O[C@@H]3CO)[C@H]2O)c(=O)n1 (some centres undefined) | 403 | 28.9 | inactive |
